Each block holds one molecule with its values, some of them ahead of it.
Assays:
[1] = system: MEFs, CHO and DT40 cell lines lacking RAD51C; cancer cells lacking ALKBH3; details: cited from earlier work
PC3 cells = assay: Immunofluorescence of 3meC, PC3; format: cell-based, human; details: 48 h
In short: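 Stable RAD51C and/or ALKBH3 shRNA-knockdown PC3 cells were grown on chamber slides with MMS, then fixed in 4% formaldehyde (15 min, RT). DNA was denatured in 1.5 M HCl for 30 min and neutralised with sodium borate pH 8.5. Cells were permeabilised (0.1% Triton X-100), blocked (1% BSA), stained with anti-3meC overnight at 4°C, then Alexa-594 secondary, with DAPI counterstain. Signal was quantified as mean ± SE of three independent assays by Student's t-test.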

NCI-H23 cells [2] = assay: Calcein-AM viability assay, NCI-H23; format: cell-based, human; details: MMS 400 μM, 48 h; knockdown of RAD51C, ALKBH3, or both
In short: (§1)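 NCI-H23 cells grown in DMEM with 10% FBS at 37°C and 5% CO₂. Stable shRNA knockdown made by electroporation and 1 μg/ml puromycin selection for 30 days; the control shRNA targets luciferase. After MMS, cells were stained 30 min at 37°C with 2 μM Calcein AM in PBS and imaged by inverted fluorescence microscope. Percent MMS-induced cytotoxicity was plotted.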

PC-3 cells [3] = assay: Cell survival assay; format: cell-based, human; details: MTT, MMS 50–400 μM, 48 h
In short: (§2)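 Stable shRNA-knockdown cells (luciferase shRNA as control) seeded at 5000 per well in triplicate. MMS (0, 50, 100, 200, 300, 400 μM) was given continuously for 48 h. Medium was then replaced with 0.5 mg/ml MTT for 4 h at 37°C in the dark, formazan solubilised and A570 read. Percent viability given as mean ± SD from four experiments.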

NCI-H23 cells [4] = assay: Cell survival assay; format: cell-based, human; details: MTT, MMS 50–400 μM, 48 h
In short: as §2

PC-3 cells [5] = assay: Calcein-AM viability assay, PC-3; format: cell-based, human; details: MMS 400 μM, 48 h; knockdown of RAD51C, ALKBH3, or both
In short: as §1, with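 “PC-3” for “NCI-H23”, “Ham's F-12 GlutaMAX” for “DMEM”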

ALKBH3 [6] = biological target: T1, ALKBH3 (Homo sapiens, UniProt Q96Q83); assay: Co-immunoprecipitation; format: binding; details: for co-immunoprecipitation of endogenous ALKBH3: NCI-H23 and PC-3, Flag-HA-RAD51C constructs
T1 sequence (Q96Q83 1-286): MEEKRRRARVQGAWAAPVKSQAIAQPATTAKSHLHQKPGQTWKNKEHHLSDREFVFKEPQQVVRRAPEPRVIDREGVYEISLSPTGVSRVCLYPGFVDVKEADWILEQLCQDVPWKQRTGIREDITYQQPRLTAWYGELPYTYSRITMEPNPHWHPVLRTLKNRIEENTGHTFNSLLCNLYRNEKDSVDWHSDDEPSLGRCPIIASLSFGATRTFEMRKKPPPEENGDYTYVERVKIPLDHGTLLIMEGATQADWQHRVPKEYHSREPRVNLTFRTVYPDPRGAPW

ALKBH3 [7] = biological target: T1, ALKBH3; assay: Demethylation assay by direct detection of formaldehyde; format: biochemical
[8] = system: mutant ALKBH3 (H191A, D193A and H257A); assay: Demethylation assay with mutant ALKBH3; format: biochemical, human; details: mutant ALKBH3 0.2 μM, RAD51C 4.0 μM
ALKBH3 [9] = biological target: T1, ALKBH3; assay: Yeast two-hybrid with ALKBH3; format: binding; details: strain pJ69-4A; growth on dropout plates and lacZ reporter
In short: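 Full-length ALKBH2 or ALKBH3 fused to Gal4 binding domain (pGBKT7) was co-transformed with Gal4 activation domain (pACT2) fusions of RAD51, RAD51B, RAD51C, RAD51D, XRCC2 or XRCC3, or empty vectors. Transformants were selected on SD -Leu -Trp plates at 30°C for 2–3 days, then spotted on -His (triple) or -His -Ade (quadruple) dropout plates. lacZ was scored qualitatively by X-gal filter assay.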

XRCC3 = assay: Yeast two-hybrid with XRCC3; format: binding, human; details: pGBKT7-RAD51C or pGBKT7-RAD51CΔ42-52
GST-ALKBH3 = assay: GST pull-down of His-RAD51C constructs; format: binding, human; details: 150 μg GST-ALKBH3, ∼100 μg His-protein, room temperature, 2 h; MNase
In short: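 His-RAD51C, full-length or Δ42–52, was expressed in E. coli BL21-CodonPlus(DE3)-RIL (1 mM IPTG, 16°C, 18 h) and purified on Ni-NTA. It was incubated with GST-ALKBH3 bound to glutathione beads in 25 mM Tris pH 7.5, 1 mM CaCl₂ and 500 mM NaCl, with 10 U micrococcal nuclease. In competition runs, RAD51C 42–52 or 33–41 peptide was added at 50, 250 or 500 μM. Bound protein was detected by SDS-PAGE and anti-6xHis western blot.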

ALKBH3 [10] = biological target: T1, ALKBH3; assay: Steady-state; format: biochemical
RAD51B = assay: Yeast two-hybrid with RAD51B; format: binding, human; details: pGBKT7-RAD51C or pGBKT7-RAD51CΔ42-52
RAD51 = assay: Yeast two-hybrid with RAD51; format: binding, human; details: pGBKT7-RAD51C or pGBKT7-RAD51CΔ42-52
RAD51D = assay: Yeast two-hybrid with RAD51D; format: binding, human; details: pGBKT7-RAD51C or pGBKT7-RAD51CΔ42-52
ALKBH3 [11] = biological target: T1, ALKBH3; assay: Demethylation assay by dot-blot analysis, 3′-tailed DNA; format: biochemical; details: ALKBH3 0.4 μM, RAD51C or RAD51CΔ42–52 8 μM, 3′-tailed DNA 8 μM, anti-3meC antibody
NCI-H23 cells [12] = assay: Immunofluorescence of 3meC, NCI-H23; format: cell-based, human; details: stable RAD51C knockdown NCI-H23, MMS 400 μM, 48 h; at least 50 cells counted
In short: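 RNAi-resistant Flag-HA-RAD51C, wild-type or Δ42–52, was electroporated into stable RAD51C-knockdown cells 24 h before MMS. Cells were fixed in formaldehyde, denatured in HCl, then co-stained for anti-HA (recombinant protein) and anti-3meC, with DAPI. Images were taken by fluorescence microscopy and signals quantified.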

[13] = combined RAD51C and ALKBH3 knockdown
[14] = stable RAD51C and ALKBH3 knockdown
[15] = HEK-293T, Flag-HA-RAD51C constructs and Myc-ALKBH3 co-expressed, anti-Flag
[16] = 3′-tailed DNA 0.6–9.6 μM, ALKBH3 0.2 μM, RAD51C or RAD51CΔ42–52 4 μM, FDH-coupled

Molecule: COS(C)(=O)=O [MMS, methyl methanesulphonate]
MMS sensitivity [1]: MMS sensitivity
3meC accumulation in nucleus (PC3 cells; MMS 400 μM, ALKBH3 knockdown): a number of cells showed 3meC accumulation in the nucleus
3meC level, effect less than ALKBH3 knockdown (PC3 cells; MMS 400 μM, RAD51C knockdown): ~50%
3meC accumulation in nucleus (PC3 cells; MMS 400 μM, combined RAD51C and ALKBH3 knockdown): 3meC accumulation in the nucleus in a manner epistatic with ALKBH3 knockdown
3meC signal in nucleus (PC3 cells; MMS 400 μM, control shRNA): no visible signal for 3meC were detected in the nucleus
MMS sensitivity (Calcein-AM) (NCI-H23 cells [2]): MMS sensitive
cell survival, combined knockdown (PC-3 cells [3]; [13]): severe cell survival defect
cell proliferation (PC-3 cells [3]; [14]): significantly affected
cell survival, combined knockdown (NCI-H23 cells [4]; [13]): severe cell survival defect
cell proliferation (NCI-H23 cells [4]; [14]): significantly affected
MMS sensitivity (Calcein-AM) (PC-3 cells [5]): MMS sensitive

effect of ATP exclusion or ATP-γ-S on RAD51C stimulation (ALKBH3 [7]; ALKBH3 0.2 μM, RAD51C 4.0 μM): did not affect the results
yeast two-hybrid interaction with ALKBH3 (ALKBH3 [9]): robust interaction
Molecule: RAD51C: human RAD51 paralogue, recombinant or expressed (tag-less, His-tag or Flag-HA)
co-immunoprecipitation of ALKBH3 (ALKBH3 [6]; [15]): ALKBH3 was immunoprecipitated with RAD51C
co-immunoprecipitation of endogenous ALKBH3 (ALKBH3 [6]; anti-Flag): immunoprecipitated endogenous ALKBH3 in both the cell lines
co-immunoprecipitation of ALKBH3 (ALKBH3 [6]; PC-3, endogenous proteins, anti-RAD51C antibody): ALKBH3 could indeed be immunoprecipitated with RAD51C
formaldehyde release, RAD51C only (ALKBH3 [7]; RAD51C without ALKBH3): did not result in any formaldehyde release
effect on mutant ALKBH3 activity [8]: indistinguishable from the mutant ALKBH3 alone
yeast two-hybrid interaction with XRCC3 (XRCC3): interacted strongly
pull-down by GST-ALKBH3 (GST-ALKBH3): could be pulled down by GST-ALKBH3
Km (ALKBH3 [10]; [16]): 1.7 µM
kcat/KM (ALKBH3 [10]; [16]): 2.6 min^-1μM^-1
Vmax (ALKBH3 [10]; 3′-tailed DNA, RAD51C 4 μM with ALKBH3 0.2 μM): increased the Vmax for ALKBH3 reaction
yeast two-hybrid interaction with RAD51B (RAD51B): interacted strongly
yeast two-hybrid interaction with RAD51 (RAD51): weak interaction
yeast two-hybrid interaction with RAD51D (RAD51D): weak interaction
effect on 3meC level (ALKBH3 [11]): reduction in the levels of 3meC in 3′-tailed DNA was higher compared to the ALKBH3 alone

co-immunoprecipitation of ALKBH3 (ALKBH3 [6]; [15]): not with RAD51CΔ42–52
yeast two-hybrid interaction with ALKBH3 (ALKBH3 [9]): completely abolished
B1: RAD51CΔ42–52 (protein)
chain: MRGKTFRFEMQRDLVSFPLSPAVRVKLVSAGFQTAEELLEVSKAEALETLQIIRRECLTNKPRYAGTSESHKKCTALELLEQEHTQGFIITFCSALDDILGGGVPLMKTTEICGAPGVGKTQLCMQLAVDVQIPECFGGVAGEAVFIDTEGSFMVDRVVDLATACIQHLQLIAEKHKGEEHRKALEDFTLDNILSHIYYFRCRDYTELLAQVYLLPDFLSEHSKVRLVIVDGIAFPFRHDLDDLSLRTRLLNGLAQQMISLANNHRLAVILTNQMTTKIDRNQALLVPALGESWGHAATIRLIFHWDRKQRLATLYKSPSQKECTVLFQIKPQGFRDTVVTSACSLQTEGSLSTRKRSRDPEEEL
modifications: left off: Gal4 activation domain, end not stated, kept
co-immunoprecipitation of endogenous ALKBH3 (ALKBH3 [6]; anti-Flag): significantly reduced amount of endogenous ALKBH3 was immunoprecipitated
3meC signal increase after mutant expression (PC3 cells; stable RAD51C knockdown PC3, MMS 400 μM, at least 50 cells counted): at least 50%
yeast two-hybrid interaction with XRCC3 (XRCC3): interacted strongly
pull-down by GST-ALKBH3 (GST-ALKBH3): could not be pulled down by GST-ALKBH3
3meC signal increase after mutant expression (NCI-H23 cells [12]): at least 50%
kcat/KM (ALKBH3 [10]; [16]): 1.42 min^-1μM^-1
yeast two-hybrid interaction with RAD51B (RAD51B): interacted strongly
yeast two-hybrid interaction with RAD51 (RAD51): weak interaction
yeast two-hybrid interaction with RAD51D (RAD51D): weak interaction
effect on 3meC level (ALKBH3 [11]): could not result in any significant reduction in the levels of 3meC compared to ALKBH3 alone
